The nature of series [1]: Inhibition of insect cell COX2 at 200 ug/mL. The method, boiled down:
(§1)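 COX-II was an insect cell lysate preparation, diluted in Tris at pH 7.0 to about 1.5 mg protein/mL. O2 uptake was measured at 37 °C by oxygen electrode. Mixture: 0.1 M Tris at pH 7.0, phenol, hemoglobin and 100 µmol arachidonic acid. Compound was added in DMSO, and the reaction was started by adding enzyme protein.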

For series [2], the target named is T1, Prostaglandin G/H synthase 1 (Ovis aries) (UniProt P05979).
T1 sequence (whole entry): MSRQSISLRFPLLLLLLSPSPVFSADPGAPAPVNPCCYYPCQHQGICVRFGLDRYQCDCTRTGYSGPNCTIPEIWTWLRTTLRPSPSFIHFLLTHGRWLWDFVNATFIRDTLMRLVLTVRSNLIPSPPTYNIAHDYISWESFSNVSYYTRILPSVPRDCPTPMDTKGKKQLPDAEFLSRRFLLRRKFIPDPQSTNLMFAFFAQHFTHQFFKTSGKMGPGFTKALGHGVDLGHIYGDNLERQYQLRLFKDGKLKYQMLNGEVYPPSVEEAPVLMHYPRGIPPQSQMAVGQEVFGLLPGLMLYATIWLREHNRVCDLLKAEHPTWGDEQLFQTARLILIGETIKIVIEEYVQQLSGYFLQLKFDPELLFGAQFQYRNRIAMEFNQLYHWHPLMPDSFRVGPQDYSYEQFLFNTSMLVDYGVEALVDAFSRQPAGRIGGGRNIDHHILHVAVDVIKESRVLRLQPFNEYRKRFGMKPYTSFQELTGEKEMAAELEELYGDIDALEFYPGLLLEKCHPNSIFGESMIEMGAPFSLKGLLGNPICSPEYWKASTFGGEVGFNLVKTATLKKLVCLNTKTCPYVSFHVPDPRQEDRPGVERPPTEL
The series can be described thus: Inhibition of sheep COX1. An outline of the steps:
(§2)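 COX-I. Initial rate of O2 uptake measured at 37 °C with an oxygen electrode. Mixture: 0.1 M Tris at pH 7.0, 1 mmol phenol, 85 µg hemoglobin and 100 µmol arachidonic acid. Compound was added in DMSO, with a DMSO-only control. Reaction was started with 5-25 µg microsomal protein. Results are expressed as % inhibition.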

Series [3] is described as follows: Antioxidation activity assessed as inhibition of peroxidation of liposome at 60 ug/mL. The format is physicochemical. The note with it: artificial membrane. An outline of the steps:
(§3)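 Fe2+-initiated peroxidation of large unilamellar liposomes made from 1-stearoyl-2-linoleoyl-phosphocholine with the fluorescent probe 3-[p-(6-phenyl)-1,3,5-hexatrienyl]phenylpropionic acid. Liposomes were extruded through a 100 nm membrane. The assay used Chelex-treated HEPES buffer at pH 7.0 with NaCl, at 23 °C, with test agent in DMSO. Reaction was started with 20 µM FeCl2 (final). Fluorescence (excitation 384 nm) was read every 3 min for 21 min. Positive controls were at 10 µM final.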

Series [4] can be described thus: Antioxidation activity assessed as inhibition of peroxidation of liposome at 4.31 ug/mL. The format is physicochemical. The note with it: artificial membrane. The method, boiled down: as §3
The nature of series [5]: Antioxidation activity assessed as inhibition of peroxidation of liposome at 2.20 ug/mL. The format is physicochemical. The following applies: artificial membrane. The method, boiled down:
as §3

Series [6] in a line: Antioxidation activity assessed as inhibition of peroxidation of liposome at 1.66 ug/mL. Format: physicochemical. The note with it: artificial membrane. An outline of the steps: as §3
Series [7] deals with T1, Prostaglandin G/H synthase 1 (Ovis aries). The note with it: 2.06 ug/mL.
Series [8] shares this target. The following applies: 180 ug/mL.
Series [9] shares this target. The series can be described thus: Inhibition of sheep COX1 at 125 ug/mL. An outline of the steps:
as §2

The nature of series [10]: Antioxidation activity assessed as inhibition of peroxidation of liposome. Format: physicochemical. The following applies: artificial membrane. The method, boiled down:
as §3

A short description of series [11]: Inhibition of insect cell COX2 at 125 ug/mL. The method, boiled down: as §1
The target in series [12] is T1, Prostaglandin G/H synthase 1 (Ovis aries). The series can be described thus: Inhibition of sheep COX1 at 200 ug/mL. The method, boiled down:
as §2

For series [13] the target is unchanged. The note with it: 2.52 ug/mL.
A short description of series [14]: Antioxidation activity assessed as inhibition of peroxidation of liposome at 1.80 ug/mL. The format is physicochemical. The following applies: artificial membrane. An outline of the steps:
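Large unilamellar liposomes (100 nm extrusion) of 1-stearoyl-2-linoleoyl phosphatidylcholine carrying a phenylhexatrienyl-phenylpropionic acid fluorescent probe, in Chelex-treated HEPES pH 7.0 with NaCl. Test compound added in DMSO. Peroxidation started with FeCl2 (20 µM Fe2+ final) at 23 °C. Fluorescence (excitation 384 nm) read every 3 min for 21 min; the fall in relative intensity gives the peroxidation rate.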

The source made the active and inactive calls. The rule behind the calls is not given here.

On to `COc1ccc(-c2cc(=O)c3c(OC)cc(O[C@@H]4O[C@H](CO[C@H]5OC[C@@H](O)[C@H](O)[C@H]5O)[C@@H](O)[C@H](O)[C@H]4O)cc3o2)cc1OC`, for which the outcome in series [1] and in [2] was inactive. Besides, the “inhibition (INH)” value in [3] turned out to be 98%.
Consider VITAMIN E, for which the “inhibition (INH)” value in [4] is 7%.
On to `Cc1cc(C(C)(C)C)c(O)c(C(C)(C)C)c1` [BUTYLATED HYDROXYTOLUENE], for which the “inhibition (INH)” value in series [5] is 81%.
As to `CC(C)(C)c1cc(O)ccc1O` [E319], in [6], the “inhibition (INH)” value was 90%.
As a reminder, the inhibition is the relative decrease from the control value, in per cent. Read a high inhibition as strong suppression. `CC(C)Cc1ccc(C(C)C(=O)O)cc1` (configuration not stated): the inhibition in series [7] was 53.3%.
Take `COc1ccc(-c2cc(=O)c3c(OC)cc(O[C@@H]4O[C@H](CO[C@H]5OC[C@@H](O)[C@H](O)[C@H]5O)[C@@H](O)[C@H](O)[C@H]4O)cc3o2)cc1`: the outcome in series [1] and in [2] was inactive. Also, in [3], the “inhibition (INH)” value turned out to be 78%.
For the molecule `CC(=O)Oc1ccccc1C(=O)O`, the inhibition in [8] was 52.1%.
In the case of `COc1ccc(-c2cc(=O)c3c(OC)cc(O[C@@H]4O[C@H](CO[C@H]5O[C@H](C)[C@@H](O)[C@H](O)[C@H]5O)[C@@H](O)[C@H](O)[C@H]4O)cc3o2)cc1OC`, the result in [1] and in [2] was inactive. In addition, the “inhibition (INH)” value in [3] is reported as 67%.
With `COc1cc(/C=C/CO)c(OC)c(O[C@@H]2O[C@H](CO)[C@@H](O)[C@H](O)[C@H]2O)c1`, in [9], the inhibition came to 9.2%. Further, the Activity result in [10] was “Not Active”. The outcome in [11] was inactive.
Turning to `COc1cc(O[C@@H]2O[C@H](CO[C@H]3OC[C@@H](O)[C@H](O)[C@H]3O)[C@@H](O)[C@H](O)[C@H]2O)cc2oc(-c3ccc(O)cc3)cc(=O)c12`, the outcome in series [1] was inactive. In addition, the “inhibition (INH)” value in series [3] is on record as 71%. This molecule also registered an inhibition in series [12] of 12.5%.
On to `COc1ccc2cc([C@H](C)C(=O)O)ccc2c1`, for which the inhibition in series [13] came out at 58%.
As to `COc1ccc(O)c(C(C)(C)C)c1.COc1ccc(O)cc1C(C)(C)C` [BUTYLATED HYDROXYANISOLE], in [14], the “inhibition (INH)” value was 91%.

Source of the values: ChEMBL document CHEMBL1144143, “Phenolic glycosides from Dirca palustris” (J Nat Prod, 1999).
